Screens from PubChem.
CaV13 FRET inh: Disruptors of the CACNA1D IQ motif to Ca2+-dependent inactivation inhibitor domain association, primary screening, Förster resonance energy transfer in intact living …; hit rate 0.098% among 340,000; inhibition, % at 12.3 µM; HEK cells, CFP/YFP FRET ICDI-IQ, plate reader, 10 min; percent FRET-ratio fall versus neutral wells; AID 743397;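 active means mean replicate inhibition of at least 30% and at least 1% of replicates passing that level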;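 further: 0% = median of the neutral control wells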
FN deposition inh: fibronectin deposition inhibition; AH1F fibroblasts, Alexa488-fibronectin deposition fluorescence, overnight; inhibition, % at 12.6 µM; hit rate 0.086% among 350,000; AID 743247;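 active means mean inhibition across replicates of 30% or more, regardless of how many single replicates reach that level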;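 further: positive control wells lacked labelled fibronectin entirely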
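material = AH1F fibroblast monolayer depositing Alexa488-labelled fibronectin into matrix | amount = 10000 AH1F cells/well | buffer or medium = DMEM plus 2% serum, read in PBS | incubation = 1 h cell adhesion before compound, then overnight fibronectin incubation | detection = fluorescence at 485 nm excitation, 525 nm emission | evaluation = percent inhibition as loss of matrix-bound fibronectin fluorescence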
DENV2 CPE rescue: protects cells from dengue virus 2 cytopathic effect; CPE inhibition, % at 9.99 µM; AID 651640; hit rate 1.7% among 350,000; DENV2-infected cells, cytopathic effect rescue, plate reader; in the data active means CPE inhibition above about 20%, passing the limit was not always enough; tested in BHK-21 cells;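 further: 0% = median of neutral control wells and 100% = median of positive control wells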
CASP6 VEID inh: inhibitors of human caspase-6. P55212. purified caspase-6, Z-VEID-R110 cleavage fluorescence. inhibition, % at 12.5 µM. hit rate 0.53% among 350,000;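 active means mean inhibition across replicates at least about 35%, with every replicate also reaching that limit, limit read from the data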;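 further: 0% = median of neutral control wells and 100% = no fluorescence left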
Target sequence (P55212 24-179 limits assumed): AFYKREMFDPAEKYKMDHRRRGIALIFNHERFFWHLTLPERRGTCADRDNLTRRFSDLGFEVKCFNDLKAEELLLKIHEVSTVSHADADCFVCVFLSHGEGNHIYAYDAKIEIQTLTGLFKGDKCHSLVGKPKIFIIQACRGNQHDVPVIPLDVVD
Target sequence (P55212 194-293 limits assumed): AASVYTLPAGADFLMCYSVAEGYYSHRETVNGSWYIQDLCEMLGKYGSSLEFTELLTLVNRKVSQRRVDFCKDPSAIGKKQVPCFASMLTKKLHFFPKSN
XiGFP reactiv: reactivates the inactive X chromosome in mouse fibroblasts; activation, % at 7.58 µM; hit rate 0.055% among 360,000; XiGFP mouse fibroblasts, % GFP-positive cells imaging, 3 d; cells co-treated with 5-aza-dC sensitizer; scaled so ellipticine positive control = 100%; AID 743238;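 active means mean normalized replicate activation at least 10% and every replicate at or above 10%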;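 further: 0% = median of on-plate neutral control wells and 100% = ellipticine 6 µM median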
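System: 68-5-11 XiGFP fibroblast line | Buffer or medium: DMEM containing 5-aza-dC | Compound: Single point | Times: Compounds 3 days, fix/stain 15 min at room temperature | Benchmarks: Positive control ellipticine, 6 µM final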
* marks the source's active call; other numbers are inactive results; ? = inconclusive; / = no result given. Only some compounds are listed: those with a hit (about 2% of all), similar ones and a draw of the others.

SMILES | CaV13 FRET inh | FN deposition inh | DENV2 CPE rescue | CASP6 VEID inh | XiGFP reactiv
CCC(=O)N1CC2(C1)[C@H](c1ccc(-c3ccc(F)cc3)cc1)[C@H](CO)N2C(=O)CC | / | 8 | -7 | -1 | 0
CCOC(=O)[C@@H]1[C@H]2COc3ccc(Br)cc3[C@@H]2N2C(=O)N(c3cccc(Cl)c3)C(=O)[C@]12C | -9 | -21 | -4 | 5 | 0
CCCNC(=O)N1C[C@H]2[C@@H](c3ccccc31)[C@H](CO)N2C(=O)c1ccncc1 | / | / | -8 | 0 | 0
C[C@@H]1CCCCO[C@@H](CN(C)Cc2ccc3c(c2)OCO3)[C@H](C)CN([C@H](C)CO)C(=O)c2cc(NS(=O)(=O)c3cccs3)ccc2O1 | / | / | 38* | / | 0
O=C1CC(c2ccc(O)c(O)c2)Oc2c1ccc(O)c2O (stereo not drawn) | / | / | -3 | 75* | /
CCOC(=O)N1CCN(C(=O)COc2ccccc2[N+](=O)[O-])CC1 | -2 | 4 | 0 | 1 | 0
O=C1C2(CCCC13COC(c1ccc(O)cc1)OC3)COC(c1ccc(O)cc1)OC2 (stereo not drawn) | -2 | 3 | 28* | -1 | 0
Cc1ccc(S(=O)(=O)N2CCN(C(=O)COC(=O)Cc3ccc(Cl)cc3)CC2)c(C)c1 | -2 | -4 | 25* | 1 | 0
C[C@]12c3[nH]c4cc(-c5ccco5)ccc4c3CCN1C(=O)[C@@H](CC(=O)NCCc1ccccn1)C[C@@H]2C(=O)N1CCOCC1 | -3 | 0 | 50* | -3 | 0
O=C(C[C@H]1CC[C@@H]2[C@H](COC[C@@H](O)CN2Cc2nccs2)O1)NCc1ccc(-c2ccccc2)cc1 | / | -8 | 34* | 0 | 0
C[C@@H]1CCCCO[C@@H](CN(C)Cc2ccncc2)[C@@H](C)CN([C@H](C)CO)C(=O)c2cc(NC(=O)c3ccncc3)ccc2O1 | / | 1 | ? | 1 | 0
Oc1ccc(/C=N/Nc2ccnc3cc(Cl)ccc23)c(O)c1 | -20 | -43 | 1 | 69* | 68*
C[C@H](CO)N1C[C@H](C)[C@H](CN(C)Cc2ccc(C(=O)O)cc2)Oc2c(NS(=O)(=O)c3ccccc3)cccc2C1=O | / | -5 | 50* | 1 | 0
S=C(NCc1ccco1)NCc1ccco1 | -9 | -8 | -3 | 52* | 0
CN(C)S(=O)(=O)N1CCC(Oc2ccc(C(=O)N3CCCCCC3)cc2)CC1 | -6 | -2 | 5 | -4 | 0
COc1cccc(NC(=O)N(C)C[C@@H]2OCc3cnnn3CCCC(=O)N([C@H](C)CO)C[C@H]2C)c1 | / | -10 | -14 | 1 | -1
O=C(Nc1ccc(S(=O)(=O)NC2=NCCCCC2)cc1)c1cccs1 | -5 | -1 | 65* | -1 | 0
O=C(N/N=C/c1ccc([N+](=O)[O-])cc1)c1cccnc1 | -4 | -9 | -4 | -2 | 0
C[C@H](CO)N1C[C@H](C)[C@H](CN(C)S(=O)(=O)c2ccc(Cl)cc2)OCCCC[C@H](C)Oc2ccc(NC(=O)Cc3ccccc3)cc2C1=O | / | / | -5 | 0 | 0
COCC(=O)Nc1ccc2c(c1)OC[C@H](C)N(C(=O)CC1CC1)C[C@@H](C)[C@@H](OC)CN(C)C2=O | / | / | -3 | -3 | 0
Cc1ccccc1-c1ccc([C@@H]2[C@H]3CN(C(=O)c4cccnc4)CC(=O)N3[C@H]2CO)cc1 | / | / | / | / | 0
Cc1noc(C)c1NC(=O)Nc1ccc2c(c1)C(=O)N([C@@H](C)CO)C[C@@H](C)[C@H](CN(C)S(=O)(=O)c1ccc(Cl)cc1)O2 | / | / | 28* | 0 | 0
COCC(=O)N1CC2(C1)[C@@H](c1ccccc1)[C@@H](CO)N2C(=O)c1cccnc1 | / | / | -9 | 1 | 0
C[C@H]1COCc2cn(nn2)CC[C@@H](Cc2ccccc2)C(=O)N1 | / | -2 | / | / | 0
CCCNC(=O)Nc1ccc2c(c1)C(=O)N(C)[C@@H]1CC[C@@H](CC(=O)O)O[C@@H]1CO2 | / | -14 | -4 | / | 0
SMILES | CaV13 FRET inh | FN deposition inh | DENV2 CPE rescue | CASP6 VEID inh | XiGFP reactiv
CCCCCc1c(-c2ccc(Cl)cc2)ncn1CCc1ccccc1OC | -9 | -4 | 21* | -1 | 0
N#C[C@H]1[C@H](c2ccccc2C2=CCCCC2)[C@@H](CO)N1S(=O)(=O)c1ccccc1 | / | 67* | 6 | 0 | 0
CN(CC(=O)Nc1cccc(F)c1)C(=O)CSc1nc2ccccc2s1 | -6 | 1 | 61* | -9 | 0
CCOc1ccc(NS(=O)(=O)c2ccc(C(=O)N(CC)CC(=O)NCc3cccs3)cc2)cc1 | / | / | -2 | -172 | 0
COc1cccc(-c2ccc(C3[C@H]4CNC[C@@H]3N4Cc3cc(F)ccc3F)cc2)c1 (stereo partly drawn) | / | -1 | -10 | 3 | 0
CC(C)CC#Cc1cnc2c(c1)C(=O)N([C@H](C)CO)C[C@H](C)[C@H](CN(C)Cc1ccccc1)O2 | / | 2 | 23* | 0 | 0
CN1C(=O)c2cc(NC(=O)c3ccno3)ccc2OC[C@H]2O[C@@H](CC(=O)NC3Cc4ccccc4C3)CC[C@@H]21 | / | 4 | 53* | 3 | 0
C[C@@H]1CN([C@@H](C)CO)C(=O)CCCn2nncc2CO[C@H]1CN(C)C(=O)Nc1ccc(C(C)(C)C)cc1 | / | -3 | 22* | 1 | 0
COc1ccc2c3c([nH]c2c1)[C@H](CO)N(Cc1cc(F)ccc1F)CC31CCN(C)CC1 | / | / | / | / | 0
O=C(CSc1ncccn1)N/N=C/c1cccc([N+](=O)[O-])c1 | -5 | 11 | / | / | 0
COc1ccc(S(=O)(=O)N2CCC3(CC2)CN(C(=O)c2cccnc2)[C@H](CO)c2c3c3ccc(OC)cc3n2C)cc1 | / | / | -9 | 1 | 0
Cc1ccc(NS(=O)(=O)c2ccc(Br)s2)nc1 | -6 | 0 | 0 | 37* | 0
C[C@H](CO)N1C[C@H](C)[C@@H](CN(C)C(=O)Nc2ccccc2)Oc2c(NC(=O)C3CC3)cccc2C1=O | / | / | 13 | -1 | 0
O=C(Nc1ccc2c(c1)OCO2)C1Cc2c(-c3ccc4c(c3)OCO4)ccnc2O1 (stereo not drawn) | -5 | 24 | 2 | 65* | 0
O=C(CNC(=O)c1ccccc1F)NCCN1C(=O)S/C(=C\c2ccccc2Cl)C1=O | -6 | 1 | 81* | -1 | 0
O=C(Nc1ccc2nsnc2c1)N1CCCCC1 | -3 | 3 | / | / | /
COc1cccc(NC(=O)N(C)C[C@@H]2Oc3cc(-c4ccccc4F)ccc3S(=O)(=O)N([C@H](C)CO)C[C@@H]2C)c1 | / | -25 | ? | 4 | -1
CC(C)CC1NC(=O)c2ccccc2-n2c1nc1ccccc1c2=O (stereo not drawn) | -5 | 1 | 40* | 7 | 0
O=C(CSCc1ccc([N+](=O)[O-])cc1)Nc1ccc(S(=O)(=O)N2CCCCCC2)cc1 | -2 | 3 | 80* | -2 | 0
C[C@@H]1CN([C@H](C)CO)C(=O)c2cc(NC(=O)NC3CCCCC3)ccc2O[C@@H](C)CCCCO[C@@H]1CN(C)C(=O)CCC(F)(F)F | / | / | -3 | -1 | 0
